“Also recorded” adds a separate entry of the source. Like-named read-outs stand apart in the source and are kept apart here.
Legend:
[1] = tested on: cultured hippocampal neurons; assay: NMDA-induced increase in [Na+]c; assay type: cell-based, rat; conditions: MK801 1 μM, memantine 10 μM, AP-5 20 μM; Suppl. Fig. 4
[2] = tested on: cultured hippocampal neurons; assay: NMDA-induced plasma membrane depolarization; assay type: cell-based, rat; conditions: 30 μM NMDA plus 10 μM glycine; MK801 1 μM, memantine 10 μM, AP-5 20 μM; Suppl. Fig. 5
[3] = tested on: cultured hippocampal neurons; assay: Glutamate-induced increase in [Na+]c, fluorescence imaging; assay type: cell-based, rat; conditions: 25 μM glutamate plus 10 μM glycine; for effect on glutamate-induced increases in [Na+]c: SBFI, 1 μM MK801, 50 μM memantine, 200 μM AP-5; for effect on glutamate-induced increase in [Na+]c: Sodium Green, 10 μM EIPA, 10 μM MK801
[4] = tested on: cultured hippocampal neurons; assay: Glutamate-induced plasma membrane depolarization; assay type: cell-based, rat; conditions: Annine-6plus; 25 μM glutamate plus 10 μM glycine; 1 μM MK801, 50 μM memantine, 200 μM AP-5
In short: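 Rat P1 hippocampal neurons, glia-free, 12–14 DIV, in standard NaCl bath (pH 7.4). Loaded with 4 μM Annine-6plus for 5 min at room temperature; excitation 480 nm, emission >570 nm; F480 expressed as F/F0. Inhibitors in 0.2% DMSO. 142 mM KCl substituted for NaCl at end for full depolarization. Depolarization shown as % resting potential over time; mean ± s.e.m., n=3.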

NMDAR [5] = assay: NMDA-induced ion currents, whole-cell voltage-clamp; assay type: cell-based, rat
[6] = tested on: cultured hippocampal neurons; assay type: cell-based, rat
NMDAR [7] = assay: NMDA-induced increase in [Ca2+]c, calcium imaging; assay type: cell-based, rat; conditions: for IC50: read-out: IC50, inhibition of NMDA-induced increases in [Ca2+]c
NCXrev = assay: NCXrev-mediated ion currents, voltage ramp whole-cell patch-clamp; assay type: cell-based, rat; conditions: 5 mM Ni2+, 10 μM KB-R7943, 10 μM MK801, 50 μM memantine, 50 μM AP-5
[8] = tested on: cultured hippocampal neurons; assay: NMDA-induced DCD, calcium imaging; assay type: cell-based, rat; conditions: 30 μM NMDA plus 10 μM glycine; MK801 1 μM, memantine 10 μM, AP-5 20 μM; Suppl. Fig. 3
neurons = conditions: ref Levy and Lipton, 1990; cited from earlier work
[9] = tested on: NCXrev (reverse Na+/Ca2+ exchanger); assay: Gramicidin-induced; assay type: cell-based, rat; conditions: for efficacy of inhibition of gramicidin-induced increase in [Ca2+]c / IC50: 5 μM gramicidin; for efficacy of inhibition of gramicidin-induced increase in [Ca2+]c: 1 μM MK801, 50 μM memantine, 200 μM AP-5 (Fig. 3); for IC50: read-out: IC50, inhibition of gramicidin-induced increase in [Ca2+]c, bath with 5 μM nifedipine and 1 mM ouabain, Suppl. Fig. 6
[10] = tested on: cultured hippocampal neurons; conditions: CNQX 10–100 μM; ref Brustovetsky et al., 2011; cited from earlier work
NMDAR [11] = conditions: read-out: IC50, inhibition of NMDAR; ref Brustovetsky et al., 2011; cited from earlier work
forward mode of NCX = assay: Forward mode of NCX; assay type: cell-based; conditions: authors' unpublished data
[12] = whole-cell voltage-clamp, Suppl. Fig. 2
[13] = rat cultured hippocampal neurons, Suppl. Fig. 1

| Compound | effect on [Na+]c elevated after NMDA application [1] | effect on plasma membrane depolarization induced by NMDA [2] | effect on glutamate-induced increases in [Na+]c [3] | effect on glutamate-induced plasma membrane depolarization [4] | effect on NMDA-induced ion currents (NMDAR [5]; [12]) | effect on glutamate-induced DCD [6] | extent of inhibition of NMDA-induced increases in [Ca2+]c (NMDAR [7]; [13]) | IC50 (NMDAR [7]; [13]) [µM] | effect on NCXrev-mediated ion currents (NCXrev) | effect on DCD induced by NMDA [8] | efficacy of inhibition of gramicidin-induced increase in [Ca2+]c [9] | IC50 [9] [µM] | effect on glutamate-induced increase in [Na+]c [3] | effect on forward mode of NCX (forward mode of NCX) | further results |
| --- | --- | --- | --- | --- | --- | --- | --- | --- | --- | --- | --- | --- | --- | --- | --- |
| N[C@H](CCCP(=O)(O)O)C(=O)O [AP-5, D-(−)-2-Amino-5-phosphonopentanoic acid] | significantly lowered | completely prevented | neither attenuated | nor prevented | inhibited NMDA-induced ion currents | failed to prevent DCD; also recorded: failed to prevent or attenuate | completely inhibited | 2.2 ± 0.03 | practically without effect | completely prevented DCD | much less efficacious | 2.8 ± 0.7 |  |  | neuroprotection against glutamate excitotoxicity (neurons): only moderately effective |
| N#Cc1cc2[nH]c(=O)c(=O)[nH]c2cc1[N+](=O)[O-] [CNQX, 6-cyano-7-nitroquinoxaline-2,3-dione] |  |  |  |  |  |  |  |  |  |  |  |  |  |  | effect on glutamate-induced DCD [10]: had no effect |
| CCN(c1nc(N)c(C(=O)NC(=N)N)nc1Cl)C(C)C [EIPA, 5-(N-ethyl-N-isopropyl)amiloride] |  |  |  |  |  | failed to prevent or attenuate |  |  |  |  |  |  | significantly attenuated |  | effect on NMDA-induced increase in [Ca2+]c (NMDAR [7]; EIPA 10 μM, Suppl. Fig. 9): inhibited neither NMDAR nor NCXrev; effect on gramicidin-induced increase in [Ca2+]c ([9]; EIPA 10 μM, Suppl. Fig. 9): inhibited neither NMDAR nor NCXrev |
| N=C(N)SCCc1ccc(OCc2ccc([N+](=O)[O-])cc2)cc1 [KB-R7943] |  |  |  |  |  | failed to prevent DCD |  |  | strongly attenuated |  |  |  |  |  | IC50 (NMDAR [11]): 13.4 ± 3.6 µM |
| C[C@]12N[C@H](Cc3ccccc31)c1ccccc12 [MK801] | significantly lowered | completely prevented | neither attenuated | nor prevented | inhibited NMDA-induced ion currents | completely prevented | completely inhibited | 0.2 ± 0.04 | inhibited | completely prevented DCD | very effectively inhibited | 0.5 ± 0.08 | failed to prevent or diminish | not affected |  |
| CC12CC3CC(C)(C1)CC(N)(C3)C2 [memantine] | significantly lowered | completely prevented | neither attenuated | nor prevented |  | completely prevented |  |  | inhibited | completely prevented DCD | very effectively inhibited | 17.1 ± 0.24 |  | not affected | effect on NMDA-induced ion currents (NMDAR [5]): inhibited NMDA-induced ion currents; extent of inhibition of NMDA-induced increases in [Ca2+]c (NMDAR [7]): completely inhibited; IC50 (NMDAR [7]): 3.6 ± 0.05 µM |
